{"source": "paper PMC8561236", "about": "(Cell Reports Medicine, 2021)", "key": {"[1]": {"assay": "Pharmacokinetic study in rats", "type": "in vivo, Lewis rats", "settings": "rat, EC2319 subcutaneous 500 nmol/kg; analyte = label"}, "FRβ": {"system": "FRβ", "settings": "cited from earlier work"}, "[2]": {"assay": "Pharmacokinetic study in dogs", "type": "in vivo, beagle dogs", "settings": "dog"}, "[3]": {"system": "Ly6Chigh monocytes in EAU mice", "assay": "Experimental autoimmune uveitis", "design": "species or system B10.RIII mice", "settings": "mouse, in vivo, 200 mg/kg"}, "RAW264.7 cells": {"system": "RAW264.7 cells", "settings": "same experimental condition; cited from earlier work"}, "[4]": {"system": "CD172+ CD43− monocytes in anti-GBM rats", "assay": "Anti-GBM induced glomerulonephritis, blood monocyte analysis", "type": "in vivo, Wistar Kyoto rats", "settings": "oral, 4.56 μmol/kg on day 0 or 575 nmol/kg on days 0 and 3, day 6 whole blood", "procedure,_shortened": "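Male WKY rats on folate-deficient diet for 10 days, then IV anti-GBM serum (25 μL/100 g); diet continued. Dosing at 8 h (day 0) and day 3, ± 300-fold molar excess FA competitor; n = 3. Blood in 5 mM K2EDTA, analysed next day: RBC lysis of 100 μL blood, flow staining. CD172+CD43− monocytes expressed as percentage of total leukocytes.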"}}}
{"smiles": "Nc1nc(N)c2nc(CNc3ccc(C(=O)N[C@@H](CCC(=O)O)C(=O)O)cc3)cnc2n1", "note": "[AMT, Aminopterin]", "values": [{"measurement": "AUClast (% Total)", "setting": "[1]", "value": 9.17, "unit": "%"}, {"measurement": "binding affinity toward FRβ", "setting": "FRβ", "value": "negligible"}, {"measurement": "difference in AUClast between EC2319-derived AMT and the AMT adduct", "setting": "[2]", "value": "3- to 7 fold"}, {"measurement": "share of total AUClast", "setting": "[2]; both dosing routes (intravenous 1 mg/kg, subcutaneous 2.43 mg/kg), analyte = label", "value": "1.37%–2.99%"}]}
{"smiles": "CNC(=O)c1cc(Oc2ccc3nc(N[C@@H]4CCCC[C@H]4O)sc3c2)ccn1", "note": "[BLZ945]", "values": [{"measurement": "effect on classical (R1, Ly6Chigh CD43+) monocytes", "setting": "[3]", "value": "reduced significantly to background levels"}]}
{"smiles": "Nc1nc(=O)c2nc(CNc3ccc(C(=O)N[C@@H](CCC(=O)O)C(=O)O)cc3)cnc2[nH]1", "note": "[FA, Folic acid]", "values": [{"measurement": "biological effect of FA alone", "setting": "RAW264.7 cells", "value": "did not show an immediate biological effect"}]}
{"smiles": "CN(Cc1cnc2nc(N)nc(N)c2n1)c1ccc(C(=O)N[C@@H](CCC(=O)O)C(=O)O)cc1", "note": "[MTX, Methotrexate]", "values": [{"measurement": "effect on CD172+ CD43− monocytes", "setting": "[4]", "value": "ineffective"}]}
